{
  "source": "paper PMC6457116",
  "about": "(ACS chemical biology, 2018)",
  "system": "IMR-90 human lung fibroblasts",
  "assay": "Mammalian cell viability, Cell Titer Glo",
  "type": "cell-based",
  "conditions": "1 μg mL^−1 doxorubicin",
  "procedure,_shortened": "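IMR-90 fibroblasts from ATCC, grown in EMEM with 10% FBS and Pen-Strep at 37 °C, 5% CO2, split 1:3 at confluence. Seeded 20,000 cells/well and left overnight to adhere. Then treated 24 h or 48 h with 50 μM test compound (0.5% DMSO), 0.5% DMSO, 10% DMSO or doxorubicin hydrochloride (given as 1 μg mL−1 and 1.7 μM). CellTiter-Glo ATP luminescence, no-cell background. Percent death versus 0.5% DMSO.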",
  "data": [
    {"smiles": "COc1cccc2c1C(=O)c1c(O)c3c(c(O)c1C2=O)C[C@@](O)(C(=O)CO)C[C@@H]3O[C@H]1C[C@H](N)[C@H](O)[C@H](C)O1", "note": "[doxorubicin]", "values": [
      {"measurement": "cells dead", "setting": "24 h", "value": 50, "unit": "%"},
      {"measurement": "cell death (in words)", "setting": "48 h", "value": "near complete cell death"}
    ]}
  ]
}
